Compound activity as filed in PubChem.
SENP8 block-1 = SENP8 protease inhibitors, primary screen, biochemical, luminescence | purified SENP8, Z-RLRGG-aminoluciferin cleavage | inhibition, % at 10 µM | actives 1.2% (n = 330,000) | AID 2540, 2010; in the data active = inhibition above about 50%
SENP1 FRET inh = human SENP1 catalytic domain inhibitors, primary screen, biochemical, FRET, uHTS | recombinant SENP1 catalytic domain, CyPet-SUMO1-YPet FRET cleavage | inhibition, % at 10 µM | actives 0.21% (n = 360,000) | AID 624204, 2012;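 active = inhibition at least 30% at 10 µM, raw YFP signal under a set limit, fluorescence ratio 0.5 to 1.5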;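 also: 0% = enzyme with DMSO and 100% = no enzyme wells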
Target sequence (Q9P0U3 419-644 limits assumed): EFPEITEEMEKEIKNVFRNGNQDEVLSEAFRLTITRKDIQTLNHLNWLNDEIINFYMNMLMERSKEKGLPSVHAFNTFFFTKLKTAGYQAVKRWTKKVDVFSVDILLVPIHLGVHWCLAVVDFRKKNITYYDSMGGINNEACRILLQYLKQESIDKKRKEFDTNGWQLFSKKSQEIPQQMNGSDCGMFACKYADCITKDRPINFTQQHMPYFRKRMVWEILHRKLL
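Material – human SENP1 catalytic domain · Input – SENP1 enzyme, 20 pM final · Compound dosing – single concentration of 10 µM compound, 0.5% DMSO final · Timing – enzyme reaction for 50 min at room temperature, dark · Measured by – FRET fluorescence in CFP and YFP emission channels · Control set – no-enzyme wells low, DMSO-plus-enzyme wells high control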
SENP7 block = SENP7 protease inhibitors, primary screen, biochemical, luminescence, uHTS | AID 434973, 2010 | inhibition, % at 5 µM | recombinant SENP7, Z-RLRGG-aminoluciferin luminescence, 40 min | actives 1.5% (n = 330,000) | Sentrin-specific protease 7 (Homo sapiens), Q9BQF6;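 active = inhibition above about 50% at the single test dose, limit read from the data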;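 also: plate controls were DMSO with enzyme for no effect and no enzyme buffer wells for full effect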
SENP8 block-2 = human SENP8 protease inhibitors, primary screen, biochemical, fluorescence, Nedd8 protein substrate, uHTS; actives 0.64% (n = 360,000); AID 602440, 2012; inhibition, % at 20 µM; recombinant SENP8; in the data active = inhibition mostly above about 40%, no sharp cut-off; inactive = mostly below about 27%
Platelet DG rel = inhibitors of platelet dense granule secretion, primary screen, cell-based, MLPCN, human platelets. actives 0.22% (n = 300,000). AID 1663, 2009. human platelet-rich plasma, SFLLRN dense granule ATP release, luminescence. inhibition, %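 (compounds screened at 7.5 µM in platelet-rich plasma)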;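 active = mean replicate score, as percent of positive control, at or above 50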
SENP6 block = SENP6 protease inhibitors, primary screen, biochemical, luminescence, uHTS | inhibition, % at 10 µM | Sentrin-specific protease 6 (Homo sapiens), Q9GZR1 | Recombinant SENP6 catalytic domain, aminoluciferin luminescence | AID 2599, 2010 | actives 1.8% (n = 330,000);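 active = inhibition above about 50% at the single tested dose, limit read from the data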;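 also: plate controls were DMSO wells with enzyme for no effect and DMSO wells lacking enzyme for full effect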
* hit, by the source's call; i = inactive; / = no result given; ! = not active in a repeat. Rows were chosen to be rich in hits. Some 2.6% of all compounds tested hit in one or more screens of this group.

SMILES	SENP8 block-1	SENP1 FRET inh	SENP7 block	SENP8 block-2	Platelet DG rel	SENP6 block
O=C1C(Cl)=C(NCc2ccco2)C(=O)c2ccccc21	/	2	/	46*	/	/
COc1ccc(C(=O)NNC(=O)c2cccc(S(=O)(=O)N3CCOCC3)c2)cc1	-6	-2	3	10	/	-2
Cc1ccc(C)c(NNC(N)=S)c1	-7	1	-1	15	-6	-22
CCCCN(CC)C(=O)c1cc2cc3ccc(OC)cc3nc2o1	4	-1	22	-304	1	-25
COc1ccccc1C(=O)Nc1nc2cc3c(cc2s1)OCO3	20	1	79*	-462	3	48
COC(=O)COc1ccc2c(=O)c(-c3ccccc3)coc2c1	5	4	2	5	11	4
CCn1c(=O)cc(N2CCN(Cc3ccccc3)CC2)[nH]c1=O	-11	-2	-11	8	53*	-4
Cn1c(=O)n(C)c2cc([N+](=O)[O-])c(N3CCN(C(=O)c4ccc(Cl)cc4)CC3)cc21	-5	0	7	15	-2	0
C[C@@H]1CCC(=O)N(C[C@@H](C)CC#N)CC1	-11	-2	-9	5	6	7
CC(C)OC(=O)Nc1ccc(-c2ccc(NC(=O)OC(C)C)cc2Cl)c(Cl)c1	4	2	8	20	-2	-11
COC(=O)C1=C(C)N(Cc2ccccc2)C(=NCc2ccccc2)N[C@H]1c1ccccc1	-2	-1	-3	9	/	-7
O=C(N=C1N=C2C=CC(Br)=CN2Cc2ccccc21)c1ccc([N+](=O)[O-])cc1[N+](=O)[O-]	56*	-1	67*	13	26	78*
O=C1CC(c2ccccc2)Oc2cc(O)cc(O)c21 (centres undefined)	36	1	17	2	-4	26
Cc1nc2sccn2c(=O)c1S(=O)(=O)N1CCN(c2cccc(Cl)c2)CC1	-8	-1	12	7	54*	-15
O=C1C(=O)c2ccc(-c3ccccc3)cc2-c2ccccc21	58*	0	91*	100*	-2	89*
Cc1cc2c(c(=O)n1Cc1ccco1)C(c1cccnc1)C(C#N)=C(N)O2 (centres undefined)	2	-26	4	-74	3	6
CC1(C)CC(=O)C(N=Nc2cc(Cl)c(Cl)c(Cl)c2)=C(O)C1	2	2	3	40	-3	3
CCC(=O)NC(c1ccc(C)cc1)c1cc([N+](=O)[O-])c2cccnc2c1O (centres undefined)	/	-2	/	58*	-2	/
COc1ccc(CC(=O)N2CCN(c3ccc(C4=NNC(=O)CC4C)cc3)CC2)cc1 (centres undefined)	-2	-1	-7	i	67*	-1
CCOC(=O)N1CCN(CC(=O)N2CCC(C(N)=O)CC2)CC1	-2	1	-4	12	59*	12
N#C/C(N=Nc1ccccc1O)=N\Nc1ccccc1O	74*	33*	-13	58*	14	85*
CCOC(=O)N1CCN(c2cc(NCCC(=O)O)c3c4c(onc24)-c2ccccc2C3=O)CC1	26	100	26	88*	/	48
O=C1C(=NO)CCc2ccccc21	/	-31	/	42*	/	/
O=C(C1CCN(S(=O)(=O)c2ccc(Br)cc2)CC1)N1CCOCC1	3	1	7	8	5	2
Cc1ccc(-n2cc(C(=O)c3ccc4ccccc4c3O)cn2)cc1	1	13	1	14	-4	4
Cc1cc(/C=N/NC(=O)C(=O)N2CCCC2)c(C)n1-c1cccc(Br)c1	4	0	9	-10	0	-3
COc1ccc(-c2cc3nc(C)cc(N4CCN(C(=O)c5ccco5)CC4)n3n2)cc1	/	0	/	-327	/	/
NC(=O)CSc1cn(Cc2ccc(F)cc2)c2ccccc12	-1	-1	2	13	59*	-2
C/C(=N\NC(=O)c1cc(Cl)ccc1O)c1ccc(Br)s1	74*	-3	49	-168	-18	79*
CCN(CC(=O)Nc1ccccc1C(F)(F)F)C(=O)CCc1c(C)[nH]c(=O)c(C#N)c1C	8	0	1	-64	65*	-9
